Results published in ChEMBL document CHEMBL4261600 (Eur J Med Chem, 2018).
Activity calls are given as the source filed them.

What was measured:
[1] = biological target: Tyrosine-protein kinase JAK3 (Homo sapiens) (UniProt P52333); experiment: Binding affinity to wild-type human partial length JAK3 JH1 catalytic domain (I781 to S1124 residues) expressed in mammalian expression system assessed as remaining unbound target protein level at 1000 nM by Kinomescan method relative to control
[2] = biological target: Mitogen-activated protein kinase kinase kinase 1 (Homo sapiens) (UniProt Q13233); experiment: Binding affinity to wild-type human partial length MAP3K1 (L1202 to W1512 residues) expressed in mammalian expression system assessed as remaining unbound target protein level at 1000 nM by Kinomescan method relative to control
[3] = biological target: Serine/threonine-protein kinase WNK2 (Homo sapiens) (UniProt Q9Y3S1); experiment: Binding affinity to wild-type human partial length WNK2 (V47 to D482 residues) expressed in mammalian expression system assessed as remaining unbound target protein level at 1000 nM by Kinomescan method relative to control
[4] = tested on: MV4-11; experiment: Antitumor activity against human MV4-11 cells xenografted in nu/nu mouse assessed as tumor growth inhibition at 10 to 30 mg/kg, po administered via gavage for 2 weeks measured every day during compound dosing; format: functional, organism-based
Outline: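 Female nu/nu mice, five weeks old, implanted subcutaneously in the right flank with 5 million MV4-11 cells in PBS/Matrigel 1:1. Daily oral gavage in 0.5% methylcellulose/0.4% Tween80 started at tumor volume 200–400 mm³, 10, 20 or 30 mg/kg/day or vehicle, 5 mice per group. Tumor volume (W²×L)/2 and body weight measured daily; mean ± SEM.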

[5] = biological target: Beta-adrenergic receptor kinase 1 (Homo sapiens) (UniProt P25098); experiment: Binding affinity to wild-type human full length GRK2 (M1 to L689 residues) expressed in mammalian expression system assessed as remaining unbound target protein level at 1000 nM by Kinomescan method relative to control
Outline: (§1)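 KINOMEscan competition binding profile across a panel of 468 kinases and mutants, with the inhibitor tested at a single concentration of 1 μM. Binding is reported as percent of control, meaning signal relative to a DMSO control.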

[6] = biological target: Insulin-like growth factor 1 receptor (Homo sapiens) (UniProt P08069); experiment: Binding affinity to wild-type human partial length IGF1R (L972 to D1294 residues) expressed in bacterial expression system assessed as remaining unbound target protein level at 1000 nM by Kinomescan method relative to control
[7] = tested on: Tyrosine-protein kinase ABL1 (Homo sapiens), P00519 [T315I]; experiment: Binding affinity to human non-phosphorylated ABL1 T315I mutant (S229 to K512 residues) expressed in mammalian expression system assessed as remaining unbound target protein level at 1000 nM by Kinomescan method relative to control
Outline: (§2)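 KINOMEscan competition-binding profiling across the panel of 468 kinases and mutants, with inhibitor tested at 1 μM. Binding is expressed as percent of control, with DMSO as the reference control.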

[8] = biological target: Serine/threonine-protein kinase PAK 4 (Homo sapiens) (UniProt O96013); experiment: Binding affinity to wild-type human partial length PAK4 (Q144 to R438 residues) expressed in bacterial expression system assessed as remaining unbound target protein level at 1000 nM by Kinomescan method relative to control
Outline: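 KINOMEscan binding panel of 468 kinases/mutants. Inhibitor was tested at a single concentration of 1 μM. Binding is reported as percent of control, defined relative to a DMSO control.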

[9] = biological target: Tyrosine-protein kinase SYK (Homo sapiens) (UniProt P43405); experiment: Binding affinity to wild-type human partial length SYK (D354 to N635 residues) expressed in bacterial expression system assessed as remaining unbound target protein level at 1000 nM by Kinomescan method relative to control
[10] = tested on: Phosphatidylinositol 4,5-bisphosphate 3-kinase catalytic subunit alpha isoform (Homo sapiens), P42336 [Q546K]; experiment: Binding affinity to human partial length PIK3CA Q546K mutant (R108 to N1068 residues) expressed in mammalian expression system assessed as remaining unbound target protein level at 1000 nM by Kinomescan method relative to control; outline: as §2
[11] = biological target: Non-receptor tyrosine-protein kinase TNK1 (Homo sapiens) (UniProt Q13470); experiment: Binding affinity to wild-type human full length TNK1 (M1 to P661 residues) expressed in bacterial expression system assessed as remaining unbound target protein level at 1000 nM by Kinomescan method relative to control; outline: as §1
[12] = biological target: Mitogen-activated protein kinase 8 (Homo sapiens) (UniProt P45983); experiment: Binding affinity to wild-type human full length JNK1 (M1 to Q384 residues) expressed in mammalian expression system assessed as remaining unbound target protein level at 1000 nM by Kinomescan method relative to control; outline: as §1
[13] = biological target: Serine/threonine-protein kinase 32B (Homo sapiens) (UniProt Q9NY57); experiment: Binding affinity to wild-type human full length YANK2 (M1 to S414 residues) expressed in bacterial expression system assessed as remaining unbound target protein level at 1000 nM by Kinomescan method relative to control
Outline: (§3)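 Profiled in a KINOMEscan binding panel with the inhibitor at a single concentration of 1 μM. Binding to each kinase was read out as percent of control, relative to a DMSO control. Strong binders were defined as those with a percent control value below 1.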

[14] = biological target: Mitogen-activated protein kinase kinase kinase kinase 1 (Homo sapiens) (UniProt Q92918); experiment: Binding affinity to wild-type human full length HPK1 (M1 to R799 residues) expressed in bacterial expression system assessed as remaining unbound target protein level at 1000 nM by Kinomescan method relative to control; outline: as §1
[15] = tested on: Receptor-type tyrosine-protein kinase FLT3 (Homo sapiens), P36888 [D835V]; experiment: Binding affinity to human partial length FLT3 D835V mutant (V592 to Y969 residues) expressed in bacterial expression system assessed as remaining unbound target protein level at 1000 nM by Kinomescan method relative to control; outline: as §2
[16] = biological target: Ribosomal protein S6 kinase alpha-4 (Homo sapiens) (UniProt O75676); experiment: Binding affinity to wild-type human partial length C-terminal RPS6KA4 kinase domain 2 (M375 to T705 residues) expressed in mammalian expression system assessed as remaining unbound target protein level at 1000 nM by Kinomescan method relative to control; outline: as §3
[17] = tested on: A-431; experiment: Antiproliferative activity against human A431 cells after 72 hrs by Celltiter-Glo assay; format: functional; settings: A-431, 72 h
Outline: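 Cells seeded at 3000/well in 96-well plates, exposed to serially diluted compound for 72 h at 37 °C, 5% CO2. Viability read by CellTiter-Glo luminescence and normalized to DMSO control. GI50 derived from curve fit, mean of three independent measurements. Culture media: DMEM/10% FBS for adherent lines; IMDM for MV4-11 and MEC-1/2; RPMI 1640 for suspension lines and CHL.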

[18] = biological target: Transient receptor potential cation channel subfamily M member 6 (Homo sapiens) (UniProt Q9BX84); experiment: Binding affinity to wild-type human partial length TRPM6 (Q1723 to I1998 residues) expressed in mammalian expression system assessed as remaining unbound target protein level at 1000 nM by Kinomescan method relative to control
[19] = biological target: Serine/threonine-protein kinase PAK 3 (Homo sapiens) (UniProt O75914); experiment: Binding affinity to wild-type human full length PAK3 (M1 to R544 residues) expressed in bacterial expression system assessed as remaining unbound target protein level at 1000 nM by Kinomescan method relative to control; outline: as §3
Serine/threonine-protein kinase PAK 3 (Homo sapiens), sequence (O75914 whole entry, looked up, the tested form may be a part): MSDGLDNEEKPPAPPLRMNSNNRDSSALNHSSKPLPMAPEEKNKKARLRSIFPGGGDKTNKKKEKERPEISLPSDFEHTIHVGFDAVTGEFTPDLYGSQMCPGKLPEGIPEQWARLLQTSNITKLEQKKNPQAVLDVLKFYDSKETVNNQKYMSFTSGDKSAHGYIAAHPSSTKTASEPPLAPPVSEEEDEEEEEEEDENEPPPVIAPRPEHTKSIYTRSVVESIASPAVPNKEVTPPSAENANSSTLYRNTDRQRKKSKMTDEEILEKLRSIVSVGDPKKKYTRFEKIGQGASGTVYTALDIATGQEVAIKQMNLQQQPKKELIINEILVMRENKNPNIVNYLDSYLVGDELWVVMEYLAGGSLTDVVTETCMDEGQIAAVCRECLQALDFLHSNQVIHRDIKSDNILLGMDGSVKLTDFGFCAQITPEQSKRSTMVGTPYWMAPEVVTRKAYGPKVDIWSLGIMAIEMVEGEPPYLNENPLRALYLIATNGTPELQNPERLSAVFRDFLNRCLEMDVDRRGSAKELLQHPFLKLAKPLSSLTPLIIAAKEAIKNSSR

Serine/threonine-protein kinase 32B (Homo sapiens), sequence (Q9NY57 whole entry, the tested form may be a part): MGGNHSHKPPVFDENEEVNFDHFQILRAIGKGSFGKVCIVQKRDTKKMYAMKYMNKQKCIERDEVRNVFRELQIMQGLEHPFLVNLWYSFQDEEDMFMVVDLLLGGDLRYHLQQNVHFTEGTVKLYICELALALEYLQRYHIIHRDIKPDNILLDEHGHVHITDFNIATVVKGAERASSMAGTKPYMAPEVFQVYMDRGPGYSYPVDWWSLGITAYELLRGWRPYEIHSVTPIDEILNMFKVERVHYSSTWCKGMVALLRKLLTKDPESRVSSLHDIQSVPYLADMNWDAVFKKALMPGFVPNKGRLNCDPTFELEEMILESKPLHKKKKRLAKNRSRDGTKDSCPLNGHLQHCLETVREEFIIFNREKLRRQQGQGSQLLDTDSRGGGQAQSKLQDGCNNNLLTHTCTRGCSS
Non-receptor tyrosine-protein kinase TNK1 (Homo sapiens), sequence (Q13470 whole entry, the tested form may be a part): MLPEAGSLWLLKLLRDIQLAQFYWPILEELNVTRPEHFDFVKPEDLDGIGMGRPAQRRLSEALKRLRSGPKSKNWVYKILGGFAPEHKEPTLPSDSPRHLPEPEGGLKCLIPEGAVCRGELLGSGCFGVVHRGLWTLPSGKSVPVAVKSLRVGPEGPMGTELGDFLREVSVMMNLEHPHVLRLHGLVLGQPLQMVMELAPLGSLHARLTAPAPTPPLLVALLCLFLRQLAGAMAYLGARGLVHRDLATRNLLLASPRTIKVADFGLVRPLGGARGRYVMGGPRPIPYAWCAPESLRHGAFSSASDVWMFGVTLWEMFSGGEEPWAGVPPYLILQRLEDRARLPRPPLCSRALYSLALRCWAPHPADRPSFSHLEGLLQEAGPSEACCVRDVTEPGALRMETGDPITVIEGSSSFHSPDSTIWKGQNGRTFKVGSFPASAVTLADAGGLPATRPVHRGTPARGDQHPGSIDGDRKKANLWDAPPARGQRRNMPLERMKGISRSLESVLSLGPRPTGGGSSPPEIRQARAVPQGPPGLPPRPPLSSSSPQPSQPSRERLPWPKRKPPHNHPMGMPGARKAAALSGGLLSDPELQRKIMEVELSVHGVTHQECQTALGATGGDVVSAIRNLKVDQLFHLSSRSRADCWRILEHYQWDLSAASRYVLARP
Mitogen-activated protein kinase kinase kinase kinase 1 (Homo sapiens), sequence (Q92918 whole entry, looked up, the tested form may be a part): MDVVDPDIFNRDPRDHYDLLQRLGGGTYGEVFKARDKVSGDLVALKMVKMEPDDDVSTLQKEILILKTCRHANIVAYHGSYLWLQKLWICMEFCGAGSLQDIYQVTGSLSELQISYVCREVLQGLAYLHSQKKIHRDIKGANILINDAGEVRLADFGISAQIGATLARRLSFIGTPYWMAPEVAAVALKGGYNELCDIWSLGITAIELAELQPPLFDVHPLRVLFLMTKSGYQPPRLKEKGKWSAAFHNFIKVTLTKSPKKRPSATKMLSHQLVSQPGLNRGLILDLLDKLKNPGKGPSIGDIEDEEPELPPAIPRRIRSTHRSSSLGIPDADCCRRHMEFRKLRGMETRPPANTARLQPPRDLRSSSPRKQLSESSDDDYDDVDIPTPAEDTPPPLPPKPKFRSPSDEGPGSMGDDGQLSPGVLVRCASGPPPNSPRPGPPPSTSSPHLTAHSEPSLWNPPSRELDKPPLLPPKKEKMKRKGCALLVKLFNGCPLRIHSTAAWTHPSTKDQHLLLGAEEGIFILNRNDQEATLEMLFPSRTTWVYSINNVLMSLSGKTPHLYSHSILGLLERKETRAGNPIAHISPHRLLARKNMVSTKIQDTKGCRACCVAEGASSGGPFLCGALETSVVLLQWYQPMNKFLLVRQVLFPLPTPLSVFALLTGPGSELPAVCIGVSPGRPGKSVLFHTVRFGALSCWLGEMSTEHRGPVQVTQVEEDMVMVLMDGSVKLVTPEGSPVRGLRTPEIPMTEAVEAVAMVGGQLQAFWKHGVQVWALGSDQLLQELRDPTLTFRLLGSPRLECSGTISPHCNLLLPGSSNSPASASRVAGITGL
Tyrosine-protein kinase JAK3 (Homo sapiens), sequence (P52333 whole entry, the tested form may be a part): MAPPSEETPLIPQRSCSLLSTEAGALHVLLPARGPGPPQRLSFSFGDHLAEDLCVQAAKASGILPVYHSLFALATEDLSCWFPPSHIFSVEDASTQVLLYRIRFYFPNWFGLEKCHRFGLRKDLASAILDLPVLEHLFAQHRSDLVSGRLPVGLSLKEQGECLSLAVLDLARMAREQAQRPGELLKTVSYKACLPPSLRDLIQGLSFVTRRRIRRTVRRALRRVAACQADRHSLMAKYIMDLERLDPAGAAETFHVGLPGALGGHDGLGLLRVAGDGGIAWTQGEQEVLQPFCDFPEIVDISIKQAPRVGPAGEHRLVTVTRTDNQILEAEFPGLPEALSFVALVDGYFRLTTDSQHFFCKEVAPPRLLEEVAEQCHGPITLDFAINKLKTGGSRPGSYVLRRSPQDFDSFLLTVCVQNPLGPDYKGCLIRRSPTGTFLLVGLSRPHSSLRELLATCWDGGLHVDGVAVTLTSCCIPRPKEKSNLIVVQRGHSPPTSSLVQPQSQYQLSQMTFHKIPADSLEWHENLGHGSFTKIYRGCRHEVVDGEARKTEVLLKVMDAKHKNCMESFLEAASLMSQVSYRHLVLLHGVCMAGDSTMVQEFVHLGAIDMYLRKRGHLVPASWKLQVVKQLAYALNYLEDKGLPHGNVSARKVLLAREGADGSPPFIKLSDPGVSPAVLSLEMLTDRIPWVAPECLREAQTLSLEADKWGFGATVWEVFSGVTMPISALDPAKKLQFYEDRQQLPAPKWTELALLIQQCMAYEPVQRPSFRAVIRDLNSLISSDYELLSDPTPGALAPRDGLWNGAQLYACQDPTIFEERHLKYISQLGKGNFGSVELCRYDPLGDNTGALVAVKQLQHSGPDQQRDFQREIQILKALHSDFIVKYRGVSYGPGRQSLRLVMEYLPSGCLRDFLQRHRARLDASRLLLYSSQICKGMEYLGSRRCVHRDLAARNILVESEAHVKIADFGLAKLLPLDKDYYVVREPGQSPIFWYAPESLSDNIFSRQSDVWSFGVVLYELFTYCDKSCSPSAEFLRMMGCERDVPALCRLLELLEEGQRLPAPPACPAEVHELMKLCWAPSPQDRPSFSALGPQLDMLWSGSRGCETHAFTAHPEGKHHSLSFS
Beta-adrenergic receptor kinase 1 (Homo sapiens), sequence (P25098 whole entry, the tested form may be a part): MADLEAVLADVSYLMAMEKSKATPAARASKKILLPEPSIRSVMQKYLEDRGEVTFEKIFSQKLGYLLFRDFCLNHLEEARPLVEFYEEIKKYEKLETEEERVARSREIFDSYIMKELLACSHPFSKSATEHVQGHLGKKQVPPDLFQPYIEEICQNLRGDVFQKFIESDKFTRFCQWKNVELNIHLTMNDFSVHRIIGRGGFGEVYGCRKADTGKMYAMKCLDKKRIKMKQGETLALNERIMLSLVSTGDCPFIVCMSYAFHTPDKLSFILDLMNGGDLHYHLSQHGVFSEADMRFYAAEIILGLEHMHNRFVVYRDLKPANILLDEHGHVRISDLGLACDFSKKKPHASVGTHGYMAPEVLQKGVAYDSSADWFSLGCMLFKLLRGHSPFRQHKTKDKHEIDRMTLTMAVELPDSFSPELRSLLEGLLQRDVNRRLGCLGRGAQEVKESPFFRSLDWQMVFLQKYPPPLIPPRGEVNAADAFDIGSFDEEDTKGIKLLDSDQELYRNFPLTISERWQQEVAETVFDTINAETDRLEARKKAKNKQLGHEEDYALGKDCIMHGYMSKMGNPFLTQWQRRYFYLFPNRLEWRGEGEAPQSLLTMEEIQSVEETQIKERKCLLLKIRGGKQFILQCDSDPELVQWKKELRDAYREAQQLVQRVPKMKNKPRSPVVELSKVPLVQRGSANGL
Mitogen-activated protein kinase 8 (Homo sapiens), sequence (P45983 whole entry, the tested form may be a part): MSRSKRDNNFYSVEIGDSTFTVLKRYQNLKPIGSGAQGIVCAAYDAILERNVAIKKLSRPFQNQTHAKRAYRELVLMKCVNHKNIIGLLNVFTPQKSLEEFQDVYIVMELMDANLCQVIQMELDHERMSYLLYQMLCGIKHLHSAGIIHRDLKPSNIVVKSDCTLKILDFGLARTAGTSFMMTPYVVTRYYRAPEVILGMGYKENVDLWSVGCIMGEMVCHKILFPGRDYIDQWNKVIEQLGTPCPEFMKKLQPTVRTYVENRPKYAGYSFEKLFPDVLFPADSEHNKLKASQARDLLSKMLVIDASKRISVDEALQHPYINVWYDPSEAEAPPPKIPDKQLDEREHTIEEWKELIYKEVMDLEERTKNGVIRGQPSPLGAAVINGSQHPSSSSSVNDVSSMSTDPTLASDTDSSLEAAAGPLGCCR

## COCCN[C@H]1CC[C@H](Nc2cc(-c3csc(NCC4(C#N)CCOCC4)n3)c(Cl)cn2)CC1
[1]
  Activity: 92%
[2]
  Activity: 100%
[3]
  Activity: 92%
[4]
  TGI: Active
[5]
  Activity: 91%
[6]
  Activity: 92%
[7]
  Activity: 100%
[8]
  Activity: 91%
[9]
  Activity: 93%
[10]
  Activity: 88%
[11]
  Activity: 56%
[12]
  Activity: 4.8%
[13]
  Activity: 100%
[14]
  Activity: 95%
[15]
  Activity: 88%
[16]
  Activity: 65%
[17]
  GI50: 19 nM
[18]
  Activity: 89%
[19]
  Activity: 97%
